# Key:
# SNB-19 = experiment: Cytotoxicity against human SNB19 cells assessed as cell growth at 10 uM after 48 hrs by SRB assay relative to control; format: functional; settings: SNB-19, 48 h, read-out: Activity
# Summary of the method: (§1)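 NCI-60 one-dose screen run by NCI DTP: each cell line exposed to a single 10 µM dose, and percentage growth recorded against untreated growth.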
# [1] = Cytotoxicity against human Hs578T cells assessed as cell growth at 10 uM after 48 hrs by SRB assay relative to control; format: functional; settings: Hs-578T, read-out: Activity
# Summary of the method: (§2)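 First-stage NCI-60 screen by the NCI Developmental Therapeutics Program. Each compound was tested once at a single concentration of 10 μM against the 60-cell-line panel. Growth percentage was reported for each cell line.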
# HL-60(TB) = experiment: Cytotoxicity against human HL-60(TB) cells assessed as cell growth at 10 uM after 48 hrs by SRB assay relative to control; format: functional; settings: HL-60, 48 h, read-out: Activity
# Summary of the method: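 NCI Developmental Therapeutics Program 60-cell-line screen, first stage: a single dose of 10 μM against the panel, reported as percentage growth.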
# OVCAR-8 = experiment: Cytotoxicity against human OVCAR8 cells assessed as cell growth at 10 uM after 48 hrs by SRB assay relative to control; format: functional; settings: OVCAR-8, 48 h, read-out: Activity
# Summary of the method: (§3)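 First-stage NCI DTP one-dose screen against the 60 human tumour cell line panel. Compounds were tested at a single 10 μM level, and results are given as growth percentage.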
# SK-MEL-2 = experiment: Cytotoxicity against human SK-MEL-2 cells assessed as cell growth at 10 uM after 48 hrs by SRB assay relative to control; format: functional; settings: SK-MEL-2, 48 h, read-out: Activity; summary of the method: as §3
# Malme-3M = experiment: Cytotoxicity against human MALME-3M cells assessed as cell growth at 10 uM after 48 hrs by SRB assay relative to control; format: functional; settings: read-out: Activity; summary of the method: as §2
# SNB-75 = experiment: Cytotoxicity against human SNB75 cells assessed as cell growth at 10 uM after 48 hrs by SRB assay relative to control; format: functional; settings: SNB-75, 48 h, read-out: Activity; summary of the method: as §1
# OVCAR-3 = experiment: Cytotoxicity against human OVCAR3 cells assessed as cell growth at 10 uM after 48 hrs by SRB assay relative to control; format: functional; settings: OVCAR-3, 48 h, read-out: Activity; summary of the method: as §3
# DU-145 = experiment: Cytotoxicity against human DU145 cells assessed as cell growth at 10 uM after 48 hrs by SRB assay relative to control; format: functional; settings: DU-145, 48 h, read-out: Activity; summary of the method: as §2
# IGROV-1 = experiment: Cytotoxicity against human IGROV1 cells assessed as cell growth at 10 uM after 48 hrs by SRB assay relative to control; format: functional; settings: IGROV-1, 48 h, read-out: Activity; summary of the method: as §2
# BT-549 = experiment: Cytotoxicity against human BT549 cells assessed as cell growth at 10 uM after 48 hrs by SRB assay relative to control; format: functional; settings: BT-549, 48 h, read-out: Activity; summary of the method: as §2
# K562 = experiment: Cytotoxicity against human K562 cells assessed as cell growth at 10 uM after 48 hrs by SRB assay relative to control; format: functional; settings: K562, 48 h, read-out: Activity; summary of the method: as §2
# TK-10 = experiment: Cytotoxicity against human TK10 cells assessed as cell growth at 10 uM after 48 hrs by SRB assay relative to control; format: functional; settings: TK-10, 48 h, read-out: Activity; summary of the method: as §1
# SK-MEL-28 = experiment: Cytotoxicity against human SK-MEL-28 cells assessed as cell growth at 10 uM after 48 hrs by SRB assay relative to control; format: functional; settings: SK-MEL-28, 48 h, read-out: Activity; summary of the method: as §3
# NCI-H460 = experiment: Cytotoxicity against human NCI-H460 cells assessed as cell growth at 10 uM after 48 hrs by SRB assay relative to control; format: functional; settings: NCI-H460, 48 h, read-out: Activity; summary of the method: as §3
# SF-539 = experiment: Cytotoxicity against human SF539 cells assessed as cell growth at 10 uM after 48 hrs by SRB assay relative to control; format: functional; settings: SF-539, 48 h, read-out: Activity; summary of the method: as §3
# UACC-62 = experiment: Cytotoxicity against human UACC62 cells assessed as cell growth at 10 uM after 48 hrs by SRB assay relative to control; format: functional; settings: UACC-62, 48 h, read-out: Activity; summary of the method: as §1
# PC-3 = experiment: Cytotoxicity against human PC3 cells after 48 hrs by SRB assay; format: functional, cell-based; settings: PC-3, 48 h
# Summary of the method: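 Second-stage NCI-60 panel run by the NCI Developmental Therapeutics Program, covering nine tumour subpanels. Five concentrations were tested: 0.01, 0.1, 1, 10 and 100 μM. Percentage growth at each level was plotted against log10 drug concentration. GI50, TGI and LC50 were read from these dose-response curves. Subpanel MID values were divided into the full-panel MID to give selectivity ratios.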
# HT-29 = experiment: Cytotoxicity against human HT-29 cells assessed as cell growth at 10 uM after 48 hrs by SRB assay relative to control; format: functional; settings: HT-29, 48 h, read-out: Activity; summary of the method: as §2
# NCI-H226 = experiment: Cytotoxicity against human NCI-H226 cells assessed as cell growth at 10 uM after 48 hrs by SRB assay relative to control; format: functional; settings: NCI-H226, 48 h, read-out: Activity; summary of the method: as §3
# KM12 = experiment: Cytotoxicity against human KM12 cells assessed as cell growth at 10 uM after 48 hrs by SRB assay relative to control; format: functional; settings: KM12, 48 h, read-out: Activity; summary of the method: as §2
# HCT-116 = experiment: Cytotoxicity against human HCT116 cells assessed as cell growth at 10 uM after 48 hrs by SRB assay relative to control; format: functional; settings: HCT-116, 48 h, read-out: Activity; summary of the method: as §2
# OVCAR-5 = experiment: Cytotoxicity against human OVCAR5 cells assessed as cell growth at 10 uM after 48 hrs by SRB assay relative to control; format: functional; settings: OVCAR-5, 48 h, read-out: Activity; summary of the method: as §3
# COLO 205 = experiment: Cytotoxicity against human COLO205 cells assessed as cell growth at 10 uM after 48 hrs by SRB assay relative to control; format: functional; settings: COLO 205, 48 h, read-out: Activity; summary of the method: as §2
# RXF 393 = experiment: Cytotoxicity against human RXF393 cells assessed as cell growth at 10 uM after 48 hrs by SRB assay relative to control; format: functional; settings: RXF 393, 48 h, read-out: Activity; summary of the method: as §3
# SN12C = experiment: Cytotoxicity against human SN12C cells assessed as cell growth at 10 uM after 48 hrs by SRB assay relative to control; format: functional; settings: read-out: Activity; summary of the method: as §3
# SR = experiment: Cytotoxicity against human SR cells assessed as cell growth at 10 uM after 48 hrs by SRB assay relative to control; format: functional; settings: read-out: Activity; summary of the method: as §1
# NCI/ADR-RES = experiment: Cytotoxicity against human NCI/ADR-RES cells assessed as cell growth at 10 uM after 48 hrs by SRB assay relative to control; format: functional; settings: read-out: Activity; summary of the method: as §3
# MOLT-4 = experiment: Cytotoxicity against human MOLT4 cells assessed as cell growth at 10 uM after 48 hrs by SRB assay relative to control; format: functional; settings: MOLT-4, 48 h, read-out: Activity; summary of the method: as §3
# UO-31 = experiment: Cytotoxicity against human UO31 cells assessed as cell growth at 10 uM after 48 hrs by SRB assay relative to control; format: functional; settings: UO-31, 48 h, read-out: Activity; summary of the method: as §1
# SK-OV-3 = experiment: Cytotoxicity against human SKOV3 cells assessed as cell growth at 10 uM after 48 hrs by SRB assay relative to control; format: functional; settings: SK-OV-3, 48 h, read-out: Activity; summary of the method: as §3
Structure (SMILES),growth at 10 µM (SNB-19) [%],growth at 10 µM (OVCAR-8) [%],growth at 10 µM (SK-MEL-2) [%],growth at 10 µM (Malme-3M) [%],growth at 10 µM (SNB-75) [%],growth at 10 µM (IGROV-1) [%],growth at 10 µM (TK-10) [%],growth at 10 µM (SK-MEL-28) [%],growth at 10 µM (SF-539) [%],growth at 10 µM (UACC-62) [%],IC50 (PC-3) [µM],growth at 10 µM (HT-29) [%],growth at 10 µM (NCI-H226) [%],growth at 10 µM (HCT-116) [%],growth at 10 µM (OVCAR-5) [%],growth at 10 µM (COLO 205) [%],growth at 10 µM (RXF 393) [%],growth at 10 µM (SN12C) [%],growth at 10 µM (NCI/ADR-RES) [%],growth at 10 µM (UO-31) [%],other results
CSc1ccc(Sc2cc3c(c4nsnc24)C(=O)c2ccccc2C3=O)cc1,102,97.4,89.3,105,75.1,95.7,128,120,96.5,111,> 15,102,79.7,102,108,117,107,98,91.8,67.6,growth at 10 µM [1]: 96.5%; growth at 10 µM (HL-60(TB)): 105%; growth at 10 µM (OVCAR-3): 103%; growth at 10 µM (DU-145): 101%; growth at 10 µM (BT-549): 108%; growth at 10 µM (K562): 67.5%; growth at 10 µM (NCI-H460): 106%; growth at 10 µM (KM12): 100%; growth at 10 µM (SR): 96.3%; growth at 10 µM (MOLT-4): 59.9%; growth at 10 µM (SK-OV-3): 102%
O=C1c2ccccc2C(=O)c2c1ccc1nsnc21,79,-10.1,-73.2,-71.6,79,-88.3,97,15.5,-47.1,-82.3,2.5,117,97.8,-50,-20.1,112,20.1,-73.3,-2.53,-79.3,growth at 10 µM [1]: 7.4%; growth at 10 µM (HL-60(TB)): -21.8%; growth at 10 µM (OVCAR-3): -15.5%; growth at 10 µM (DU-145): 40.8%; growth at 10 µM (K562): 49.6%; growth at 10 µM (NCI-H460): 77.4%; growth at 10 µM (KM12): 98.6%; growth at 10 µM (SR): 4.96%; growth at 10 µM (MOLT-4): -40.1%; growth at 10 µM (SK-OV-3): 101%
CCOc1cccc(Sc2cc3c(c4nsnc24)C(=O)c2ccccc2C3=O)c1,103,112,103,109,77.2,94.7,125,112,93.7,109,> 15,106,90.5,101,117,106,118,105,102,76.7,growth at 10 µM (BT-549): 104%; growth at 10 µM (SK-OV-3): 99.4%
O=C1c2ccccc2C(=O)c2c1cc(Sc1ccc(F)cc1F)c1nsnc21,87.3,0.32,51.8,39.5,42.9,,112,79.5,58.8,53.3,14.8,102,88.8,-63.1,110,104,36.7,9.12,-26.2,70.3,growth at 10 µM [1]: 50.1%; growth at 10 µM (HL-60(TB)): -37.7%; growth at 10 µM (OVCAR-3): -52.3%; growth at 10 µM (DU-145): 41.3%; growth at 10 µM (BT-549): 66.4%; growth at 10 µM (K562): -21.1%; growth at 10 µM (NCI-H460): 83.6%; growth at 10 µM (KM12): 51.8%; growth at 10 µM (SR): 0.2%; growth at 10 µM (MOLT-4): -41.6%; growth at 10 µM (SK-OV-3): 92.6%
Cc1cccc(C)c1Sc1cc2c(c3nsnc13)C(=O)c1ccccc1C2=O,94.8,59,67.5,73.7,69.4,66.4,119,89.3,84.5,91.7,6.74,97.7,78.3,65,114,98.8,76.2,67.7,59.7,66.7,growth at 10 µM [1]: 82.4%; growth at 10 µM (HL-60(TB)): 47.8%; growth at 10 µM (OVCAR-3): 1%; growth at 10 µM (DU-145): 106%; growth at 10 µM (BT-549): 105%; growth at 10 µM (K562): 43.1%; growth at 10 µM (NCI-H460): 87.4%; growth at 10 µM (KM12): 96%; growth at 10 µM (SR): 35.5%; growth at 10 µM (MOLT-4): 32.6%
O=C1c2ccccc2C(=O)c2c1cc(Sc1cccc(Cl)c1)c1nsnc21,56.9,-22.9,-53.2,-86.6,26.1,-13.5,53.8,25,-52.7,-65,5.64,102,78.1,-67.8,109,106,-27.8,-66.2,-15.1,-74.8,growth at 10 µM (BT-549): 36.2%; growth at 10 µM (SK-OV-3): 95.4%

# Source: ChEMBL document CHEMBL3621107, “Ring fusion strategy for synthesis and lead optimization of sulfur-substituted anthra[1,2-c][1,2,5]thiadiazole-6,11-dione derivatives as promising scaffold of antitumor agents” (Eur J Med Chem, 2015)
